Activity calls are given as the source filed them. The calls are words filed in the database; no cut-off is given here.
Columns and labels:
MCF7 [1] = experiment: Inhibition of epithelial-mesenchymal transition in human MCF7 cells assessed as decrease in vimentin expression level at 2 to 10 uM after 48 hrs by Western blot analysis; format: functional, cell-based
Summary of the method: (§1)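 MCF-7 cells in RPMI 1640 with 10% FBS, 37 °C, 5% CO2, exposed to no drug, 2 or 10 µM for 48 h. RIPA lysates, BCA quantitation, 8% SDS-PAGE, PVDF transfer, primary antibodies overnight 4 °C, secondary 2 h RT, ECL and densitometry for ZO-1, E-cadherin, N-cadherin, vimentin. Mean ± SD of 3 independent tests.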

MGC-803 = experiment: Antitumour activity against human MGC803 cells assessed as cell growth inhibition measured after 72 hrs by SRB assay; format: functional, cell-based; details: MGC-803, 72 h
Summary of the method: (§2)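 Exponentially growing cells trypsinized, seeded at 5 × 10^4 cells/mL in 96-well plates, cultured overnight, then exposed to compounds for 72 h. Cells fixed with 10% TCA 1 h, stained with SRB 15 min, dye dissolved in Tris-HCl, absorbance read; 50% growth-inhibitory concentration calculated.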

MCF7 [2] = experiment: Inhibition of epithelial-mesenchymal transition in human MCF7 cells assessed as increase in E-cadherin expression level at 2 to 10 uM after 48 hrs by Western blot analysis; format: functional, cell-based; summary of the method: as §1
[3] = Hepatotoxicity in nude mouse xenografted with human MCF7 cells assessed as slight increase in serum aspartate transaminase level at 22.5 to 45 mg/kg/day, ip administered for 21 days by automatic biochemical analyzer; format: toxicity, organism-based; details: in vivo, 504 h
[4] = target: Focal adhesion kinase 1 (Homo sapiens) (UniProt Q05397); experiment: Reduction in FAK phosphorylation in HUVEC at 2 to 10 uM after 48 hrs by Western blot analysis; format: cell-based
Focal adhesion kinase 1 (Homo sapiens), sequence (Q05397 2-1052 limits assumed): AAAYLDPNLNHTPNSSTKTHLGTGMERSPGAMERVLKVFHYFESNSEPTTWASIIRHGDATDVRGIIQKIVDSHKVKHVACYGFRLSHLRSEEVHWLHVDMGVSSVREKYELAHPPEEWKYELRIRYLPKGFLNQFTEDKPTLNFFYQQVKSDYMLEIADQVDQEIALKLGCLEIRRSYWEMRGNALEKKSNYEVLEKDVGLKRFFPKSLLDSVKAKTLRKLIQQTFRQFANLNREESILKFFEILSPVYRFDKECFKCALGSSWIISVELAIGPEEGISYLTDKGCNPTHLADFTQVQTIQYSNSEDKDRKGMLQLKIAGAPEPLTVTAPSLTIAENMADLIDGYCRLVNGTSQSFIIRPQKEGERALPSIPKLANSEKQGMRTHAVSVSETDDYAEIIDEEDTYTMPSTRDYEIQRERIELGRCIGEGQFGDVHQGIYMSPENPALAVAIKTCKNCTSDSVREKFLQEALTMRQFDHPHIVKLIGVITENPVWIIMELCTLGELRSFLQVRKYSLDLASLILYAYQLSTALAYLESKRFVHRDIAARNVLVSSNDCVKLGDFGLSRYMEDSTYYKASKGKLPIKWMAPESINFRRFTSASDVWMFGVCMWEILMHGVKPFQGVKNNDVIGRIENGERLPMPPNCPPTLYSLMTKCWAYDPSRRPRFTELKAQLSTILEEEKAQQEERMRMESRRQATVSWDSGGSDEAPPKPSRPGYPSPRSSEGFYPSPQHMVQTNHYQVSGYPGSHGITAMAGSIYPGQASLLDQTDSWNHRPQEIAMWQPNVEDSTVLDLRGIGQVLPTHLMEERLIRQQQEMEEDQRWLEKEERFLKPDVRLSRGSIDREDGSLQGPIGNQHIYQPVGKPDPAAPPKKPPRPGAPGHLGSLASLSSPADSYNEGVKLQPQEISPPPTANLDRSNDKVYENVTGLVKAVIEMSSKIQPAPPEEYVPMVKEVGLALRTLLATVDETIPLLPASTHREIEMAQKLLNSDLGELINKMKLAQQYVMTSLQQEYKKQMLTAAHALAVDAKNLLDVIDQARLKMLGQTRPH
Summary of the method: (§3)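 HUVECs grown in RPMI 1640 with 10% FBS, 37 °C, 5% CO2; treated with no drug, 2 or 10 µM for 48 h. Lysed in RIPA with protease/phosphatase inhibitors on ice 30 min, protein by BCA, 8% SDS-PAGE, PVDF transfer, milk block, primary antibody overnight 4 °C, secondary 2 h RT; ECL detection, densitometry. Probed VEGF-R, FAK, p-FAK, SHC.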

SMMC-7721 = experiment: Antitumour activity against human SMMC7721 cells assessed as cell growth inhibition measured after 72 hrs by SRB assay; format: functional, cell-based; details: SMMC-7721, 72 h; summary of the method: as §2
Chorioallantoic membrane = experiment: Antiangiogenic activity in chicken chorioallantoic membrane assessed as reduction in neovascularization at 50 ug/ml measured after 72 hrs by CAM assay; format: functional; details: Gallus gallus
Summary of the method: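 Fertilized chicken eggs incubated 6 days at 37 °C; shell windowed and CAM treated (compounds and controls at […] as printed; saline vehicle control). Eggs re-incubated humidified; membranes fixed and harvested after 72 h. Angiogenesis scored by counting blood vessels and imaging neovascular zones; ten eggs per group.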

HUVEC = experiment: Effect on FAK expression in HUVEC at 2 to 10 uM after 48 hrs by Western blot analysis; format: functional, cell-based; details: Homo sapiens; summary of the method: as §3
PC-3 = experiment: Cytotoxicity against human PC3 cells assessed as reduction in cell viability measured after 48 to 72 hrs by MTT assay; format: cell-based
Summary of the method: (§4)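 Cells seeded at 3 × 10^3 per well in 96-well plates, incubated overnight, then given fresh medium with a range of drug concentrations for 48 h or 72 h. MTT added (final 500 µg/mL) for 4 h, formazan dissolved in DMSO, absorbance at 570 nm; IC50 derived. Mean ± SD of 3 independent tests.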

MDA-MB-231 = experiment: Cytotoxicity against human MDA-MB-231 cells assessed as reduction in cell viability measured after 48 to 72 hrs by MTT assay; format: cell-based; summary of the method: as §4

For `COc1cc2c(cc1O)CC[C@@H]1[C@@H]2CC[C@]2(C)C(=O)/C(=C/c3ccc(Cl)cc3)C[C@@H]12`, the inhibition (MCF7 [1]) was “Active”, the IC50 (MGC-803) was 14.9 µM and the inhibition (MCF7 [2]) was “Active”. The Activity [3] was “Toxic”, the inhibition [4] was “Active” and the IC50 (SMMC-7721) was 4.3 µM. For the same molecule, the inhibition (Chorioallantoic membrane) was “Active”, the Activity (HUVEC) was “inactive” and the Activity (PC-3) was “Toxic”. The IC50 (MDA-MB-231) was 78.6 µM.
